An excerpt weighted towards active compounds, which were near 5.8% of everything screened.
KDM4C inh – KDM4C (human) demethylase inhibition; GST-KDM4C 2-372, H3K9me3 peptide, LANCE TR-FRET; 96,000 tested, 0.15% active; inhibition, % at 12.5 µM;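 active means mean replicate inhibition above about 25%, with at least 55% of replicates also reaching it, limit read from the data, passing the limit was not always enough; inconclusive means only one of those two conditions met; inactive means neither condition met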
Target sequence (Q9H3R0 2-372 limits assumed): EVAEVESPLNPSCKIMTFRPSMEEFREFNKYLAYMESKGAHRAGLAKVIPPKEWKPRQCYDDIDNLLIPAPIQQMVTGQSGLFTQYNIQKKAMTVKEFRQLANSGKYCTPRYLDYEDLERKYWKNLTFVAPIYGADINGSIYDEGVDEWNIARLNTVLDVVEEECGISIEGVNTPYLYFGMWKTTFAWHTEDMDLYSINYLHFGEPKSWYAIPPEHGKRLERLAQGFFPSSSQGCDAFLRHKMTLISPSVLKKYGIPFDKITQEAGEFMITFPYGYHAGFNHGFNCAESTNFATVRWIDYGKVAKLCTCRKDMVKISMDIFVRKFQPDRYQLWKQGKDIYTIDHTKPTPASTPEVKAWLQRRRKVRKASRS
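Material: N-terminal GST-fused human GASC-1 (KDM4C) fragment, residues 2-372. Input: 10 nM enzyme. Incubation: enzyme reaction 30 min, then detection 60 min, both room temperature. Doses: one test concentration per compound. Read-out basis: inhibition from TR-FRET ratio decrease. Detection: LANCE TR-FRET, excitation 340 nm, emissions 618 and 671 nm.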
IDH1 R132H inh – inhibitors of human IDH1 R132H | IDH1 R132H reductase, diaphorase/resazurin fluorescence, 60 min | inhibition, % at 10 µM | 70,000 tested, 0.18% active | O75874; in the data active means inhibition above about 34%; inconclusive means no clear call, values can overlap the other calls; inactive means below about 11%
Tcruzi prolif – inhibitors of T. cruzi proliferation; T. cruzi beta-gal in NIH3T3, GalScreen luminescence, 90 h; inhibition, % at 8.34 µM; 77,000 tested, 5.9% active; AID 624255;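 active means mean inhibition above about 93%, with at least 55% of replicates each passing it, limit read from the data, passing the limit was not always enough; inconclusive means only one of those two conditions holds; inactive means neither condition holds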
Pf Dd2 inh – P. falciparum Dd2 growth inhibition | SYBR Green, 72 h; hits give low values | activity change, % at 10 µM | 94,000 tested, 2.3% active; in the data active means activity change below about -80%; inconclusive means no clear call, values can overlap the other calls
Numbers stand for hits; ! = a repeat was not active.

Results for C[C@H]1CCCCO[C@H](CN(C)Cc2ccc(Cl)c(Cl)c2)[C@@H](C)CN([C@@H](C)CO)C(=O)c2cc(NC(=O)Cc3ccccc3)ccc2O1 ?
KDM4C inh: inactive; Tcruzi prolif: inactive; Pf Dd2 inh: -85

How did C[C@@H]1CN([C@H](C)CO)C(=O)c2cc(NC(=O)Cc3ccccc3)ccc2O[C@@H](C)CCCCO[C@@H]1CN(C)S(=O)(=O)c1ccc(F)cc1 do in these assays?
KDM4C inh: inactive; IDH1 R132H inh: inactive; Tcruzi prolif: inactive; Pf Dd2 inh: -88.8

What do the screens show for `CCOc1ccc2[nH]c(C)c(CCC(C)=O)c(=O)c2c1`?
IDH1 R132H inh: inactive

Results for C[C@H]1CN([C@@H](C)CO)C(=O)c2cc(NC(=O)CCC(F)(F)F)ccc2O[C@@H]1CN(C)Cc1ccc(C(=O)Nc2ccccc2N)cc1 ?
KDM4C inh: inactive; IDH1 R132H inh: inactive; Pf Dd2 inh: -86

How did Cc1ccccc1-c1ccc2c(c1)O[C@@H](CN(C)Cc1ccncc1)[C@H](C)CN([C@H](C)CO)S2(=O)=O do in these assays?
KDM4C inh: inactive; IDH1 R132H inh: inactive; Tcruzi prolif: inactive; Pf Dd2 inh: -88.0

What do the screens show for `O=C(NCc1ccco1)c1ccc2c(c1)C(=O)N(CC1CCCO1)C2=O` (stereo unspecified)?
IDH1 R132H inh: inactive

How did Cc1cc(=O)[nH]c(SCCOc2c(C)ccc(C)c2Cl)n1 do in these assays?
IDH1 R132H inh: inactive

How did Cc1ccc(-n2c(C)nnc2SCC(=O)Nc2cccc(C(F)(F)F)c2)cc1 do in these assays?
IDH1 R132H inh: inactive

What do the screens show for `O=C(c1ccncc1)N1CCCCN2[C@H](CO)[C@H](c3ccc(C#Cc4ccccn4)cc3)[C@@H]2C1`?
KDM4C inh: inactive; Tcruzi prolif: inactive; Pf Dd2 inh: inactive

What do the screens show for `C[C@H](CO)N1C[C@H](C)[C@@H](CN(C)Cc2ccccc2)Oc2cc(C#Cc3ccccn3)ccc2S1(=O)=O`?
KDM4C inh: inactive; IDH1 R132H inh: inactive; Tcruzi prolif: inactive; Pf Dd2 inh: inactive

What do the screens show for `CCc1ccc(NC(=O)CSc2ncnc3sc4c(c23)CCC(C)C4)cc1` (stereo unspecified)?
IDH1 R132H inh: inactive

Results for COc1ccc(S(=O)(=O)N(C)C[C@@H]2Oc3ccc(NC(=O)CCCCCC(=O)Nc4ccccc4N)cc3CC(=O)N([C@@H](C)CO)C[C@@H]2C)cc1 ?
KDM4C inh: inactive; IDH1 R132H inh: inactive; Tcruzi prolif: inactive; Pf Dd2 inh: -92

What do the screens show for `COc1ccc(-c2ccc3c(c2)O[C@H](CN(C)C(C)=O)[C@@H](C)CN([C@@H](C)CO)S3(=O)=O)cc1`?
KDM4C inh: inactive; IDH1 R132H inh: inactive; Tcruzi prolif: inactive; Pf Dd2 inh: inactive

Results for C[C@@H]1CN([C@@H](C)CO)C(=O)c2cc(C#CCc3ccccc3)cnc2O[C@H]1CN(C)CC1CCCC1 ?
KDM4C inh: inactive; IDH1 R132H inh: inactive; Tcruzi prolif: inactive; Pf Dd2 inh: -86

Results for C[C@H]1CCCCO[C@@H](CN(C)C(=O)C2CCCCC2)[C@@H](C)CN([C@@H](C)CO)C(=O)c2cc(NC(=O)Cc3ccccc3)ccc2O1 ?
KDM4C inh: inactive; IDH1 R132H inh: inactive; Tcruzi prolif: inactive; Pf Dd2 inh: -87.0

Results for C[C@@H]1CN([C@@H](C)CO)C(=O)c2cccc(NC(=O)CCCCCC(=O)Nc3ccccc3N)c2O[C@@H]1CN(C)Cc1ccc(Oc2ccccc2)cc1 ?
KDM4C inh: inactive; Pf Dd2 inh: -91

Results for C[C@@H]1CCCCO[C@@H](CN(C)Cc2ccc(C(=O)Nc3ccccc3N)cc2)[C@@H](C)CN([C@H](C)CO)C(=O)c2cc(NS(=O)(=O)c3cccs3)ccc2O1 ?
KDM4C inh: inactive; Pf Dd2 inh: inconclusive

What do the screens show for `C[C@H](CO)N1C[C@H](C)[C@@H](CN(C)S(=O)(=O)c2ccccc2)Oc2ccc(NC(=O)Cc3cn(C)c4ccccc34)cc2C1=O`?
IDH1 R132H inh: inactive; Tcruzi prolif: inactive; Pf Dd2 inh: -87.5

Results for C[C@H]1CN([C@@H](C)CO)S(=O)(=O)c2ccc(C#CC3CCCC3)cc2O[C@H]1CN(C)C ?
KDM4C inh: inactive; IDH1 R132H inh: inactive; Tcruzi prolif: inactive; Pf Dd2 inh: inactive

What do the screens show for `O=C(CCN1C(=O)c2ccccc2C1=O)Oc1c(-c2ccccc2)oc2ccccc2c1=O`?
IDH1 R132H inh: inactive
